Test results as given in publication PMC4160068 (ACS chemical biology, 2014).

How the values were obtained:
[1] = target: PKCδ (Homo sapiens, UniProt Q05655); assay: In vitro kinase assay, PKCδ; format: biochemical
[2] = system: melanoma cell lines with NRAS mutations (SBcl2, FM6, SKMEL2, WM1366, WM1361A, WM852); assay: MTS cell survival assay in NRAS-mutant melanoma lines; format: cell-based; conditions: 24, 48, 72 hr
How it was run: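 Cell lines carrying NRAS Q61 mutations (SBcl2, FM6, SKMEL2, WM1366, WM1361A, WM852) exposed to test compounds at 2 or 5 µM, or 0.2 or 0.5 µM (0.1 and 2 µM also in SBcl2). MTS read at 24, 48 and 72 hr. Controls: DMSO vehicle and 2 µM negative control compound. Mean of triplicates ± SD; p versus DMSO at 72 hr.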

[3] = system: SBcl2 melanoma cells; assay: Clonogenic colony assay; format: cell-based; conditions: SBcl2, 1 µM, 48 hr of drug exposure, then 8 days without inhibitor
How it was run: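 SBcl2 cells exposed to test compound at 1 µM for 0, 12, 24 or 48 hr. Equal numbers of viable cells from each condition then replated at low density and grown 8 days in inhibitor-free medium. Colony-forming ability compared across exposure times.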

[4] = system: caspase 3/7 in SBcl2 cells; assay: Caspase 3/7 activity assay; format: cell-based; conditions: SBcl2, 5 µM, 24 hr
[5] = system: SBcl2 cells; assay: DNA fragmentation; format: cell-based; conditions: 24 hr
How it was run: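 SBcl2 cells treated 24 hr with test compound (5 or 0.5 µM) alone, or at 0.5 µM together with pan-caspase inhibitor Z-VAD-FMK (100 µM). Sub-G1 (fragmented DNA) fraction measured by flow cytometry. Mean of duplicates with SD.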

[6] = cited from earlier work
[7] = system: mice; conditions: administered orally or intraperitoneally to mice; cited from earlier work
[8] = system: normal primary cells or cell lines; conditions: at the concentrations employed herein; cited from earlier work
[9] = system: cancer cells with activation of RAS or RAS signaling; assay: "Ras-specific" cytotoxicity
[10] = system: MKK4-JNK-H2AX pathway in SBcl2 cells; assay: Immunoblot analysis of JNK pathway signaling; format: cell-based; conditions: pre-treatment 50 µM, data not shown
[11] = system: A375 and SKMEL5 parental cells; assay: MTS viability of parental BRAF-mutant melanoma cells under PLX4032; format: cell-based; conditions: concentrations in which PLX-R derivative lines grew

Chain of PKCδ (Q05655 whole entry): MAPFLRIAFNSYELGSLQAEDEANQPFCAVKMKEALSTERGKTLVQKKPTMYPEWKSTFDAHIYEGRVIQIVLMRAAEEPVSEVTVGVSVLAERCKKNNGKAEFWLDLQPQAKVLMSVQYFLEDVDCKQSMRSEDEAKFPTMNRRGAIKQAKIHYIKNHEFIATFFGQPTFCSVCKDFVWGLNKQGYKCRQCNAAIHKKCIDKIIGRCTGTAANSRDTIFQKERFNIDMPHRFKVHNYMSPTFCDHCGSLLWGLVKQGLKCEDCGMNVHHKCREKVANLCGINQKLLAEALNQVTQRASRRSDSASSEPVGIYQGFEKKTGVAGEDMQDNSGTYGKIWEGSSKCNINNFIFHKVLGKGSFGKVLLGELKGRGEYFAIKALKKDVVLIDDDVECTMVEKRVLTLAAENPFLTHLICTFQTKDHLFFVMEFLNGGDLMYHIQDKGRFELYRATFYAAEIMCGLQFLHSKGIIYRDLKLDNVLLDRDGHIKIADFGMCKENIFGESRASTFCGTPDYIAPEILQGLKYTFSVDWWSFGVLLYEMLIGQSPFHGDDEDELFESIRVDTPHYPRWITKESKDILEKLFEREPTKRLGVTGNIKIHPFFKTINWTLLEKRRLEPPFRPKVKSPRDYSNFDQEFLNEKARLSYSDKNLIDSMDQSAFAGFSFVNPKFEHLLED

With `CC(=O)c1c(O)c(C)c(O)c(Cc2c(O)c3c(c(C(=O)/C=C/c4ccccc4)c2O)OC(C)(C)C=C3)c1O` [Rottlerin, rottlerin] the IC50 ([1]; PKCδ IC50, in vitro kinase assay) was 3 to 5 µM, the “PKCδ/PKCα Selectivity” value ([1]; PKCδ over PKCα) was 28-fold and the “Cell proliferation (MTS)” value ([2]; 2 µM) was “intermediate inhibitory effects”. The “Cell proliferation (MTS)” value ([2]; 5 µM) was “consistently inhibited proliferation of all cell lines”, the “Reduction in the number of colonies” value [3] was “approximately 40 fold” and the “Increase in caspase 3/7 activity vs vehicle (DMSO)” value [4] was 5 fold. The “Proportion of sub-G1 population (fragmented DNA)” value ([5]; SBcl2, 5 µM) was “significantly higher”, the Aqueous solubility [6] was “moderate” and the Tolerability [7] was “well-tolerated”. For the same compound, the “Cytostatic or cytotoxic effect on normal cells” value [8] was “not cytostatic or cytotoxic” and the “"Ras-specific" Cytotoxicity” value [9] was 3 to 5 µM.
For “carbobenzoxy-valyl-alanyl-aspartyl-[Omethyl]-fluoromethylketone [Z-VAD-FMK]”, the “B106-induced DNA fragmentation” value ([5]; SBcl2 pretreated with 100 µM, B106 0.5 µM) was “significantly abrogated” and the “B106-induced caspase 3 cleavage (immunoblot)” value [10] was “prevented”.
With `CCCS(=O)(=O)Nc1ccc(F)c(C(=O)c2c[nH]c3ncc(-c4ccc(Cl)cc4)cc23)c1F` [PLX4032, vemurafenib] the “Cytotoxicity to parental cells” value [11] was “cytotoxic”.
